Assay results gathered from unrelated publications.
Lines come from different studies, so protocols differ.
HTR2B: 5-hydroxytryptamine receptor 2B (HTR2B, Homo sapiens, UniProt P41595)
mraY: mraY (Staphylococcus aureus, UniProt Q2FZ93)

SMILES | target | assay | setting | inhibition
CC[N+]1(C)CCc2cc(OC)c(OC)c3c2C1Cc1cccc(OC)c1-3 (stereo not drawn) | HTR2B | ligand displacement, radioligand | 10 µM | 26%
CCCCCCC#Cc1cncc(-c2nnc(SCc3cc([N+](=O)[O-])cc([N+](=O)[O-])c3)n2CCO)c1 | mraY | cell-free assay, inhibitor | 250 µM | 55%
Cc1cc(F)cc2c(CCC(=O)N[C@@H]3C(=O)NC[C@H]3O)c(-c3ccc(F)cc3)[nH]c12 | Substance-P receptor (TACR1, Homo sapiens, UniProt P25103) | cell-free assay | 10 µM | 25%
COc1cc2c3c(c1OC)-c1c(OC)ccc(NC(C)=O)c1CC3N(C)CC2 (stereo not drawn) | HTR2B | ligand displacement, radioligand | 10 µM | 20%
CCCCCCC#Cc1cncc(-c2nnc(SCc3cc(=O)[nH]c4ccccc34)n2C)c1 | mraY | cell-free assay, inhibitor | 250 µM | 30%
C#Cc1cc(-c2cc(Nc3nc(N[C@@H](C)c4ccc(F)cn4)ncc3Cl)n[nH]2)ccc1C=O | Serine/threonine-protein kinase SIK1 (SIK1, Homo sapiens, UniProt P57059) | enzyme activity, inhibitor | 0.2 µM | 82.4%
CCCCCCC#Cc1cncc(-c2nnc(SC[C@H]3O[C@@H](n4ccc(=O)[nH]c4=O)[C@H](O)[C@@H]3O)n2CCCN)c1 | mraY | cell-free assay, inhibitor | 250 µM | 44%
CCN1/C(=C/C(C)=O)Sc2ccc(F)cc21 | Gastrin/cholecystokinin type B receptor (CCKBR, Homo sapiens, UniProt P32239) | ligand displacement, radioligand | 10 µM | 1.43%
COc1cc2c3c(c1OC)-c1c(OC)ccc(N4CCOCC4)c1CC3N(C)CC2 (stereo not drawn) | HTR2B | ligand displacement, radioligand | 10 µM | 80%
NC/C(=C\F)COc1cccc(Cn2c(=S)[nH]c(=O)c3[nH]cnc32)c1 | HTR2B | ligand displacement, radioligand | 10 µM | < 50%
CCCCCCC#Cc1cncc(-c2nnc(SC[C@H]3O[C@@H](n4ccc(=O)[nH]c4=O)[C@H](O)[C@@H]3O)n2C)c1 | mraY | cell-free assay, inhibitor | 250 µM | 0%
COc1cc2c3c(c1OC)-c1c(OC)ccc(-c4ccc(C#N)cc4)c1CC3N(C)CC2 (stereo not drawn) | 5-hydroxytryptamine receptor 2C (HTR2C, Homo sapiens, UniProt P28335) | ligand displacement, radioligand | 10 µM | 24%
